High-throughput results from PubChem BioAssay.
CSC inhib = cancer stem cell viability inhibitors, primary screen, luminescence. cancer stem cell-like cells viability. inhibition, % at 7.5 µM. hit rate 1.1% among 300,000. AID 2717, 2010; in the data active = inhibition above about 75%; inconclusive = no clear call, values can overlap the other calls; tested in HMLE shEcad cells
T cruzi inh = inhibitors of intracellular T. cruzi growth, primary screen, luminescence, NIH3T3 host cells. AID 1885, 2009. inhibition, % (no concentration beside the values). hit rate 1.4% among 300,000. T. cruzi beta-gal in NIH3T3, 90 h;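 active = mean inhibition across valid replicates above about 55%, limit read from the data; inconclusive = mean below that limit but half or more replicates reach it; inactive = mean below it, under half of replicates reach it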;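 also: signal also drops with host cell toxicity which is not excluded here; 0% = plate median of DMSO wells and 100% = zero luminescence signal; higher percent means less beta-gal luminescence so fewer parasites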
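Assay system: NIH/3T3 fibroblasts plus reporter T. cruzi. Amount: NIH/3T3 cells, 5,000 per well. Buffer or medium: DMEM, 2% fetal bovine serum. Doses: compound pinned at 50 nL/well, DMSO. Schedule: ≥90 h infection period, 3 h prior cell attachment. Signal: luminescent β-galactosidase signal after 60 min lysis. Read-out: parasite load inhibition, %.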
CHOP UPR activ = activators of apoptotic CHOP UPR arm, primary screen, cell-based, CHO-CHOP luciferase reporter, luminescence, uHTS; UPR activation; percent of tunicamycin response over DMSO baseline; activation, % at 10 µM; hit rate 0.34% among 330,000; AID 449763, 2010;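 active = at 10 µM dose, activation of 40% or more, normalized to positive control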;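 also: 100% = tunicamycin at 10 µg/mL and 0% = DMSO alone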
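Test system: CHO CHOP reporter cells. Input: 500 CHO-CHOP cells per well. Medium: F12 with 10% FBS. Technique: luciferase luminescence. Measure: percent activation relative to tunicamycin control. Dosing: 10 µM compound, 0.5% DMSO. Timing: 16-18 h cell attachment, then 6 h compound exposure, 37 °C.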
Beta cell apopt = inhibitors of cytokine-induced beta cell apoptosis, primary screen, luminescence. INS-1E cytokine-induced death, ATP luminescence, 48 h; percent of positive-control rescue, neutral wells zero. AID 435005, 2010. protection from apoptosis, % (concentration not given with the values). hit rate 0.8% among 300,000;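 active = Every replicate reaches about 75%, or at least half do and their mean reaches it too, limit read from the data; inconclusive = At least half of replicates reach the limit but their mean does not; inactive = Under half of replicates reach the limit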;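 also: 0% = cytokine-treated negative control wells and 100% = positive control rescue; higher means more ATP so stronger rescue from cytokine killing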
Mdm2-MdmX inh = inhibitors of human Mdm2-MdmX association, primary screen, cell-based, luminescence, split luciferase, SaOS-2, uHTS. inhibition, % at 8 µM. Protein Mdm4 (Homo sapiens) + E3 ubiquitin-protein ligase Mdm2 (Homo sapiens), …. hit rate 3% among 330,000. SaOS-2 split-luciferase Mdm2/MdmX complementation;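 active = inhibition of at least 50% at 8 µM in the primary screen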
UPR XBP1 act = activators of adaptive XBP1 UPR arm, primary screen, cell-based, CHO-XBP1 luciferase reporter, luminescence, uHTS | IRE1-XBP1 UPR activation; percent of tunicamycin response, DMSO as zero | activation, % at 20 µM | hit rate 0.33% among 330,000 | AID 463104, 2010;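 active = versus positive control, 20 µM dose yields 30% or more activation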;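 also: 100% = tunicamycin at 10 µg/mL and 0% = DMSO only wells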
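Test system: CHO-XBP1 luciferase reporter cells | Buffer or medium: Serum-containing F12 medium, 10% FBS | Schedule: 6 h compound exposure at 37 °C, 5% CO2 | Detection: Steady-Glo luciferase glow luminescence, 10 min after reagent addition | Read-out basis: Activation, % of tunicamycin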
Mdm2-MdmX conf = Mdm2-MdmX complex disruptors, retested hits, confirmation, luminescence, single concentration. shares compounds with Mdm2-MdmX inh. Mdm2-MdmX binding, luminescent assay. inhibition, % at 8 µM. hit rate 55% among 10,000; in the data active = inhibition above about 40%
FLuc counter = full-length luciferase signal inhibition, confirmation, counter-screen for Mdm2/MdmX interaction inhibitor project, cell-based, single concentration, SaOS-2 | shares compounds with Mdm2-MdmX inh | SaOS-2 full-length luciferase counterscreen, luminescence | inhibition, % at 8 µM | hit rate 77% among 6,200 | AID 504607, 2011;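 active = mean inhibition at 8 µM reaching about 37%, which flags the compound as non-specific, limit read from the data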;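 also: p53-null SaOS-2 cells with luciferase driven by a doxycycline-inducible promoter; compound on cells about two nights before reading with doxycycline added after day one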
Numbers without * were called inactive; ? = inconclusive; . = no result shown. Hits are enriched below; roughly 5% of the tested compounds scored in any of these assays.

SMILES	CSC inhib	T cruzi inh	CHOP UPR activ	Beta cell apopt	Mdm2-MdmX inh	UPR XBP1 act	Mdm2-MdmX conf	FLuc counter
O=C(Nc1ccc(F)cc1)c1nc[nH]c1C(=O)Nc1ccc([N+](=O)[O-])cc1	32	-74	8	15	92*	14	26	.
C=C(C)CN1CCN(c2c(CCC#N)c(C)c(C#N)c3nc4ccccc4n23)CC1	6	-6	0	1	74*	-3	24	.
CCCOC(=O)CC1C(=O)NCCN1C(=O)OC(C)(C)C (stereo not drawn)	-3	-2	1	-2	1	4	.	.
CCOC(=O)Nc1sc(C)nc1-c1ccccc1	8	-21	1	-14	14	-2	.	.
O=C1[C@H](c2ccccc2)[C@@H](c2ccccc2)N1c1ccncc1	.	.	2	.	27	-1	.	.
CC(C)Nc1ncnc2ccc(Br)cc12	2	-45	-2	29	67*	-2	68*	25
O=c1ccc(-c2ccc(S(=O)(=O)Nc3ccc(F)cc3)o2)n[nH]1	-12	-8	-2	-6	-4	1	.	.
Cn1cccc1/C=C1\SC(=Nc2ccc(O)cc2)NC1=O	61	23	3	18	68*	18	62*	160*
CCCCNc1c2c3c(cccc3n(C)c1=O)C(=O)c1ccccc1-2	63	45	-1	10	51*	0	33	.
COc1ccc(-c2cc3c(=O)n(CC(=O)Nc4ccc(Cl)cc4)nc(C)n3n2)cc1	-7	-8	1	6	67*	1	43*	67*
NC(=O)c1ccc(NC(=O)C#Cc2ccccc2)cc1	38	9	2	-4	85*	3	77*	51*
CCS(=O)(=O)c1ncc(Cl)c(C(=O)Nc2ccccc2OC)n1	55	-19	-9	84*	96*	-8	100*	45*
COc1cccc([C@@H]2Oc3ccc(OC)cc3C(=O)[C@H]2OC(=O)Nc2cc(OC)c(OC)c(OC)c2)c1	-19	.	2	1	-13	-5	.	.
COc1cccc(NC(=O)CSc2nc3c(oc4ccccc43)c(=O)[nH]2)c1	10	-14	2	-5	20	-3	.	.
C=CCOc1ccc(/C=C/C(=O)Nc2ccc(C(=O)NC)cc2)cc1	7	-4	-1	-5	75*	-1	5	.
O=C(Nc1ncccc1O)c1cccc(S(=O)(=O)N2CCN(c3ccc(F)cc3)CC2)c1	.	.	0	.	27	-2	.	.
Cc1cc(C)n(-c2nnc3n2N=C(c2ccccc2)CS3)n1	-9	11	-2	-5	-10	4	.	.
Cc1ccc(S(=O)(=O)N2CCCCC2CCNC(=O)C(=O)Nc2ccccc2F)cc1 (stereo not drawn)	39	12	1	7	52*	-2	75*	54*
CCOc1ccccc1/C=N/NC(=O)c1nnn(-c2nonc2N)c1CN1CCCC1	-14	4	-1	-7	6	-2	.	.
Cc1c(NC(=O)c2ccc(-c3cccc([N+](=O)[O-])c3)o2)c(=O)n(-c2ccccc2)n1C	2	-4	0	-3	-1	-2	.	.
COc1ccc(OC)c(CC(=O)Nc2ccc3c(c2)CCC3)c1	1	7	-1	-2	-4	0	.	.
O=C(NNC(=O)C1CCN(S(=O)(=O)c2ccc(Cl)cc2)CC1)c1ccccc1O	37	-1	1	0	56*	1	59*	46*
Cc1cc(C2=CC(=O)C[C@H](c3ccc4c(c3)OCO4)C2)ccc1F	23	.	0	-1	2	1	.	.
COC(=O)c1sc2ccccc2c1-n1cccc1C(=O)C(=O)Nc1ccc(Cl)cc1	30	10	-1	7	14	-5	.	.
C[C@@H]1CN([C@@H](C)CO)C(=O)c2cc(NC(=O)CCC(F)(F)F)ccc2O[C@H]1CN(C)S(=O)(=O)c1ccc(Cl)cc1	-20	.	2	-1	5	-1	.	.
SMILES	CSC inhib	T cruzi inh	CHOP UPR activ	Beta cell apopt	Mdm2-MdmX inh	UPR XBP1 act	Mdm2-MdmX conf	FLuc counter
COc1cccc(-c2nc(-c3ccccc3)no2)c1	-8	4	-2	-1	-234	-2	.	.
COc1ccc([C@H]2CC(=O)C=C(c3cc(Br)ccc3OC)C2)cc1	.	.	2	4	50*	1	44*	47*
CCOC(=O)c1c(NC(=O)COC(=O)c2ccc([N+](=O)[O-])cc2)sc(C(=O)N(C)C)c1C	-11	-10	0	-1	24	1	.	.
CC1=CC(C)(C)Nc2ccc(OC(=O)c3ccco3)cc21	39	36	-8	-20	72*	-11	22	.
CN(NC(=O)c1cccc(Cl)c1)c1nc(-c2ccccc2)nnc1C(F)(F)F	15	.	0	8	59*	-2	57*	53*
O=C(N/N=C/c1ccc(Cl)cc1Cl)c1ccc2nc[nH]c2c1	-2	2	4	-1	2	3	.	.
O=C(OCCN1C(=O)c2cccc3c(N4CCOCC4)ccc(c23)C1=O)c1ccc(Cl)cc1	7	-22	2	4	73*	10	53*	69*
COc1ccc(CCN2CC(C(=O)Nc3ccc(S(C)(=O)=O)cc3)CC2=O)cc1OC (stereo not drawn)	.	-14	0	-1	-2	-3	.	.
